Measured values pooled from the literature.
Each line is one published result; the experiments were not run side by side.
Cell line: MCF7
Read-out: cell growth or viability

SMILES | test | conditions | IC50
COc1cccc2c1C(=O)c1c(O)c3c(c(O)c1C2=O)C[C@@](O)(C(=O)CO)C[C@@H]3O[C@H]1C[C@H](N)[C@H](O)[C@H](C)O1 | MTT | 24 h | 18.4 µM
O=c1c2cc(Cl)cc(Cl)c2nc(NNc2cccc(Cl)c2)n1-c1ccccc1 | MTT | 48 h | > 200 µM
O=C1/C(=C/c2ccc3ccccc3c2O)NC(=S)N1c1ccccc1 | MTT | – | 8.1 mg/L
O=[N+]([O-])c1cc(Br)c(O)c(C=NNc2ccc(Br)cc2)c1 | MTT | 24 h | 9.23 µM
COc1ccc(NC(=S)N/N=C/c2cccc3cc4ccccc4nc23)cc1 | MTT | 48 h | > 50 µM
CC(=O)c1nc2ccccc2n1Cc1cn([C@@H]2OC[C@@H](O)[C@H](O)[C@H]2O)nn1 | LDH | 48 h | 2.08 µM
Cc1ccc(CN2C(=O)C(=Nc3c(C(C)C)cccc3C(C)C)c3ccccc32)cc1 | MTT | 48 h | 53.1 µM
CCOC(=O)c1c(C)nc2ccc(-c3ccc(F)c(F)c3)cc2c1O | MTT | 48 h | 12 µM
CCC(C(=O)N1C(=O)C(=Nc2ccc(Cl)cc2Br)c2ccccc21)c1ccccc1 (stereo not shown) | MTT | 48 h | 34.2 µM
CC(=NNC(=O)c1cc(-c2ccccc2)n(-c2ccc(S(N)(=O)=O)cc2)n1)c1ccc(Br)cc1 | fluorescence | 48 h | 35.4 µM
O=[N+]([O-])c1cc(Br)c(O)c(C=NNc2ccc(Cl)cc2)c1 | MTT | 24 h | 10.1 µM
CN1CCc2c(c3ccccc3n2Cc2ccc(C(=O)NO)cc2)C1 | CCK-8 | 48 h | 27.4 µM
COc1cc(C=O)ccc1OC1=C(Cl)C(=O)c2ccccc2C1=O | MTT | 24 h | 41.5 mg/L
O=C(O)c1c[nH]c2ccc(Oc3ccccc3)cc2c1=O | MTT | 48 h | 287 µM
CO[C@H]1[C@H](O[C@H]([C@H]2O[C@@H](n3ccc(=O)[nH]c3=O)[C@H](O)[C@@H]2O)[C@H](NCCCNC(=O)[C@@H](NC(=O)[C@@H](NC(=O)N[C@H](C(=O)O)C(C)C)[C@@H]2CCN=C(N)N2)[C@@H](O)C(C)C)C(=O)O)O[C@H](CN)[C@H]1O | WST-1 | – | > 35 µM
COc1ccc(N(Cc2csc(-c3ccc(C)cc3)n2)C(=O)CCCCCC(=O)NO)cc1 | MTT | 72 h | 3.31 µM
NNc1nc2c(Cl)cc(Cl)cc2c(=O)n1-c1ccccc1 | MTT | 48 h | > 200 µM
O=C(C=Cc1cccs1)c1ccc(OCCCOc2ccc(C(=O)C=Cc3cccs3)cc2)cc1 | MTT | 48 h | 4.05 µM
C[C@H]1[C@H](C)CC[C@]2(C)CC[C@]3(C)C(=CC(=O)[C@@H]4[C@@]5(C)CC[C@@H](O)[C@](C)(C(=O)NCc6cn(-c7ccc(Cl)cc7)nn6)[C@@H]5CC[C@]43C)[C@H]12 | MTT | 24 h | 134 µM
O=C(O)c1cn(Cc2ccc(C(F)(F)F)cc2)c2ccc(Oc3ccccc3)cc2c1=O | MTT | 24 h | 38.5 µM
O=C(NO)Nc1nc2ccc(Br)cc2c(=O)n1-c1ccccc1 | MTT | 48 h | 29.6 µM
Cc1cccc(N=C2C(=O)Nc3ccccc32)c1 | MTT | 48 h | 73.4 µM
C/C(=N\CCNCCNCC/N=C(\C)c1c(O)c2ccccc2oc1=O)c1c(O)c2ccccc2oc1=O | MTT | 48 h | 7.52 µM
CC(C)CNC(=S)N/N=C/c1cccc2cc3ccccc3nc12 | MTT | 48 h | > 50 µM
O=C1CS/C(=N\c2ccccc2O)N1c1nnc(-c2ccc(C(F)(F)F)cc2/N=C2\SCC(=O)N2c2ccccc2O)s1 | MTT | – | 32.4 µM
COC(=O)c1ccc2c(c1)NC(=O)/C2=C(\Nc1ccc(N(C)C(=O)CN2CCN(C)CC2)cc1)c1ccccc1 | MTT | 24 h | 0.98 µM
O=C1C(=Nc2ccc(Cl)cc2Br)c2ccccc2N1Cc1ccc([N+](=O)[O-])cc1 | MTT | 48 h | 2.33 µM
C/C(=N\C(=S)/N=C(\C)c1c(O)c2ccccc2oc1=O)c1c(O)c2ccccc2oc1=O | MTT | 48 h | 7.59 µM

SMILES | test | conditions | IC50
C(=N\Nc1cc(N/N=C/c2cccc3cccnc23)nc(-c2ccccc2)n1)/c1cccc2cccnc12 | MTT | 48 h | 10.4 µM
COc1cccc2c1C(=O)c1c(O)c3c(c(O)c1C2=O)C[C@@](O)(C(=O)CO)C[C@@H]3O[C@H]1C[C@H](N)[C@H](O)[C@H](C)O1 | – | 96 h | 0.146 µM
O=C1C(=Nc2ccc(Cl)cc2)c2ccccc2N1Cc1ccc(Br)cc1 | MTT | 48 h | 2.16 µM
COc1ccccc1-n1cc(CNC(=O)[C@@]2(C)[C@H](O)CC[C@@]3(C)[C@H]2CC[C@]2(C)[C@@H]3C(=O)C[C@@H]3[C@@H]4[C@@H](C)[C@H](C)CC[C@]4(C)CC[C@]32C)nn1 | MTT | 24 h | 73.4 µM
CN(C)C(=S)[N-]N=C(c1ccccn1)c1ccccn1.[O]=[V+]=[O] | MTT | – | 0.89 µM
O=C1CS/C(=N\c2cc(C(F)(F)F)ccc2-c2nnc(N3C(=O)CS/C3=N\c3ccc(F)cc3)s2)N1c1ccc(F)cc1 | MTT | – | 22.5 µM
Cc1nc2ccc(-c3cccc(F)c3)cc2c(O)c1C(=O)O | MTT | 48 h | ≥ 100 µM
CC1=CC(=O)C(C(C)C)=CC1=O | SRB | 48 h | 9.8 µM
Cc1cccc(N=C2C(=O)N(Cc3cccc(Cl)c3)c3ccccc32)c1 | MTT | 48 h | 2.12 µM
C(=N\Nc1cc(N/N=C/c2cccc3cccnc23)ncn1)/c1cccc2cccnc12 | MTT | 48 h | 7.02 µM
CCOC(=O)c1c(C)nc2ccc(-c3ccc(OCc4ccccc4)c(F)c3)cc2c1O | MTT | 48 h | 5 µM
FC(F)(F)c1ccc(-c2noc(-c3nn(Cc4ccc(Cl)cc4Cl)c4ccccc34)n2)cc1 | – | 48 h | 166 µM
COc1cccc(Nc2nc(-c3ccncc3)nc3c2CNCC3)c1 | MTT | – | 30.1 µM
NS(=O)(=O)c1ccc(-n2nc(-c3nnc(CCl)o3)cc2-c2ccccc2)cc1 | fluorescence | 48 h | 31.4 µM
O=C1Nc2ccccc2/C1=N/N=C/c1cccc([N+](=O)[O-])c1 | MTT | 48 h | 22.8 mg/L
CC(=O)OC[C@H]1O[C@@H](n2cc(Cn3c(C(C)=O)nc4ccccc43)nn2)[C@H](OC(C)=O)[C@@H](OC(C)=O)[C@H]1OC(C)=O | LDH | 48 h | 3.79 µM
CC(=O)c1c(O)c2ccccc2oc1=O | MTT | 48 h | 32.5 µM
Fc1ccc2c(-c3nnc(Cc4ccccc4)s3)nn(Cc3ccc(Cl)cc3Cl)c2c1 | – | 48 h | 89.3 µM
NS(=O)(=O)c1ccc(-n2nc(-c3nnc(S)o3)cc2-c2ccccc2)cc1 | fluorescence | 48 h | 35.4 µM
COc1ccc2c(-c3nc(-c4ccccc4)no3)nn(Cc3ccncc3)c2c1 | – | 48 h | 86.5 µM
CCCN1CC(Oc2ccc([C@@H]3c4[nH]c5ccccc5c4C[C@@H](C)N3CC(C)(C)F)cc2)C1 | – | – | 0.00794 µM
COc1cc(N=C2C(=O)Nc3ccccc32)cc(OC)c1 | MTT | 48 h | 16.2 µM
O=S(=O)([O-])c1ccc(O)c(C=NNC(=S)Nc2cccc3ccccc23)c1.[Na+] | MTT | 24 h | > 800 mg/L
O=C1CSC(=Nc2cc([N+](=O)[O-])ccc2[N+](=O)[O-])N1c1nnc(-c2ccc(C(F)(F)F)cc2N=C2SCC(=O)N2c2cc([N+](=O)[O-])ccc2[N+](=O)[O-])s1 | MTT | – | 83.4 µM
CC(C)c1cccc(C(C)C)c1N=C1C(=O)N(Cc2ccc(Br)cc2)c2ccccc21 | MTT | 48 h | 52.6 µM
Cc1noc(-c2nn(Cc3ccc(Cl)cc3Cl)c3ccccc23)n1 | – | 48 h | 47.5 µM
CC(C)Cc1ccc([C@H](C)C(=O)O)cc1 | SRB | 72 h | 399 µM
